Results published in ChEMBL document CHEMBL3627702, “Navigating CYP1A Induction and Arylhydrocarbon Receptor Agonism in Drug Discovery. A Case History with S1P1 Agonists” (J Med Chem, 2015).

Tests used:
[1] = AUC in Sprague-Dawley rat at 19 mg/kg, po QD measured on day 4; assay type: ADME, organism-based; conditions: in vivo
Summary of the method: (§1)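 Male CD rats (226−325 g), n = 3, given the compound once daily by oral gavage for 4 days. Vehicle was 1% (w/v) methylcellulose aq suspension at 3−6 mg/mL, dosed at 5 mL/kg (target 15−30 mg/kg). Tail vein blood was taken on days 1 and 4 up to 24 h postdose. Blood was diluted 1:1 with water, extracted by acetonitrile protein precipitation and analysed by LC−MS/MS against calibration standards in diluted blood.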

[2] = test system: CYP1A2; assay: Induction of CYP1A2 mRNA expression in Sprague-Dawley rat hepatic microsomes at 19 mg/kg, po QD for 4 days relative to control; assay type: ADME, organism-based, Liver; conditions: read-out: FC
[3] = Cmax in Sprague-Dawley rat at 19 mg/kg, po QD measured on day 1; assay type: ADME, organism-based; design: dose 19 mg/kg, route oral; conditions: in vivo; summary of the method: as §1
[4] = test system: Rattus norvegicus; assay: Dose normalized AUC in Sprague-Dawley rat at 19 mg/kg, po QD measured on day 4; assay type: ADME, organism-based; conditions: in vivo; summary of the method: as §1
[5] = test system: Rattus norvegicus; assay: Dose normalized AUC in Sprague-Dawley rat at 19 mg/kg, po QD measured on day 1; assay type: ADME, organism-based; conditions: in vivo; summary of the method: as §1
[6] = AUC in Sprague-Dawley rat at 19 mg/kg, po QD measured on day 1; assay type: ADME, organism-based; conditions: in vivo; summary of the method: as §1
[7] = Cmax in Sprague-Dawley rat at 19 mg/kg, po QD measured on day 4; assay type: ADME, organism-based; design: dose 19 mg/kg, route oral; conditions: in vivo; summary of the method: as §1
[8] = Lipophilicity, log D of the compound at pH 7.4; assay type: physicochemical; conditions: buffer
[9] = test system: CYP1A1; assay: Induction of CYP1A1 mRNA expression in Sprague-Dawley rat hepatic microsomes at 19 mg/kg, po QD for 4 days relative to control; assay type: ADME, organism-based, Liver; conditions: read-out: FC
Summary of the method: (§2)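 Male CD rats (226–325 g, n = 3) were dosed by oral gavage once daily for 4 days as a 1% w/v aqueous methylcellulose suspension (3–6 mg/mL, 5 mL/kg). At the end of the study, a left lateral liver lobe section was placed in RNALater and homogenised in TRIzol. RNA was purified, DNase-treated and converted to cDNA, and Cyp1a1 was read on low-density TaqMan arrays.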

[10] = Dissociation constant, pKa of the compound; assay type: physicochemical
[11] = AUC in Sprague-Dawley rat at 25 mg/kg, po QD measured on day 4; assay type: ADME, organism-based; conditions: in vivo; summary of the method: as §1
[12] = Cmax in Sprague-Dawley rat at 25 mg/kg, po QD measured on day 4; assay type: ADME, organism-based; design: dose 25 mg/kg, route oral; conditions: in vivo; summary of the method: as §1
[13] = test system: CYP1A1; assay: Induction of CYP1A1 mRNA expression in Sprague-Dawley rat hepatic microsomes at 25 mg/kg, po QD for 4 days relative to control; assay type: ADME, organism-based, Liver; conditions: read-out: FC; summary of the method: as §2
[14] = test system: Rattus norvegicus; assay: Dose normalized AUC in Sprague-Dawley rat at 25 mg/kg, po QD measured on day 1; assay type: ADME, organism-based; conditions: in vivo; summary of the method: as §1
[15] = Cmax in Sprague-Dawley rat at 25 mg/kg, po QD measured on day 1; assay type: ADME, organism-based; design: dose 25 mg/kg, route oral; conditions: in vivo; summary of the method: as §1
[16] = AUC in Sprague-Dawley rat at 25 mg/kg, po QD measured on day 1; assay type: ADME, organism-based; conditions: in vivo; summary of the method: as §1
[17] = test system: Rattus norvegicus; assay: Dose normalized AUC in Sprague-Dawley rat at 25 mg/kg, po QD measured on day 4; assay type: ADME, organism-based; conditions: in vivo; summary of the method: as §1
[18] = test system: CYP1A2; assay: Induction of CYP1A2 mRNA expression in Sprague-Dawley rat hepatic microsomes at 25 mg/kg, po QD for 4 days relative to control; assay type: ADME, organism-based, Liver; conditions: read-out: FC
[19] = test system: Rattus norvegicus; assay: Dose normalized AUC in Sprague-Dawley rat at 15 mg/kg, po QD measured on day 4; assay type: ADME, organism-based; conditions: in vivo; summary of the method: as §1
[20] = AUC in Sprague-Dawley rat at 15 mg/kg, po QD measured on day 4; assay type: ADME, organism-based; conditions: in vivo; summary of the method: as §1
[21] = test system: CYP1A2; assay: Induction of CYP1A2 mRNA expression in Sprague-Dawley rat hepatic microsomes at 15 mg/kg, po QD for 4 days relative to control; assay type: ADME, organism-based, Liver; conditions: read-out: FC
[22] = AUC in Sprague-Dawley rat at 15 mg/kg, po QD measured on day 1; assay type: ADME, organism-based; conditions: in vivo; summary of the method: as §1
[23] = test system: Rattus norvegicus; assay: Dose normalized AUC in Sprague-Dawley rat at 15 mg/kg, po QD measured on day 1; assay type: ADME, organism-based; conditions: in vivo; summary of the method: as §1
[24] = test system: CYP1A1; assay: Induction of CYP1A1 mRNA expression in Sprague-Dawley rat hepatic microsomes at 15 mg/kg, po QD for 4 days relative to control; assay type: ADME, organism-based, Liver; conditions: read-out: FC; summary of the method: as §2
[25] = Cmax in Sprague-Dawley rat at 15 mg/kg, po QD measured on day 4; assay type: ADME, organism-based; design: dose 15 mg/kg, route oral; conditions: in vivo; summary of the method: as §1
[26] = Cmax in Sprague-Dawley rat at 15 mg/kg, po QD measured on day 1; assay type: ADME, organism-based; design: dose 15 mg/kg, route oral; conditions: in vivo; summary of the method: as §1
[27] = test system: CYP1A2; assay: Induction of CYP1A2 mRNA expression in Sprague-Dawley rat hepatic microsomes at 24 mg/kg, po QD for 4 days relative to control; assay type: ADME, organism-based, Liver; conditions: read-out: FC
[28] = AUC in Sprague-Dawley rat at 24 mg/kg, po QD measured on day 1; assay type: ADME, organism-based; conditions: in vivo; summary of the method: as §1
[29] = AUC in Sprague-Dawley rat at 24 mg/kg, po QD measured on day 4; assay type: ADME, organism-based; conditions: in vivo; summary of the method: as §1
[30] = test system: CYP1A1; assay: Induction of CYP1A1 mRNA expression in Sprague-Dawley rat hepatic microsomes at 24 mg/kg, po QD for 4 days relative to control; assay type: ADME, organism-based, Liver; conditions: read-out: FC; summary of the method: as §2
[31] = test system: Rattus norvegicus; assay: Dose normalized AUC in Sprague-Dawley rat at 24 mg/kg, po QD measured on day 1; assay type: ADME, organism-based; conditions: in vivo; summary of the method: as §1
[32] = test system: Rattus norvegicus; assay: Dose normalized AUC in Sprague-Dawley rat at 24 mg/kg, po QD measured on day 4; assay type: ADME, organism-based; conditions: in vivo; summary of the method: as §1
[33] = Cmax in Sprague-Dawley rat at 24 mg/kg, po QD measured on day 1; assay type: ADME, organism-based; design: dose 24 mg/kg, route oral; conditions: in vivo; summary of the method: as §1
[34] = Cmax in Sprague-Dawley rat at 24 mg/kg, po QD measured on day 4; assay type: ADME, organism-based; design: dose 24 mg/kg, route oral; conditions: in vivo; summary of the method: as §1
[35] = Blood clearance in CD rat at 1 mg/kg, iv; assay type: ADME, organism-based
Summary of the method: (§3)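 Male CD rats carried femoral vein (dosing) and jugular vein (sampling) cannulae and recovered at least 2 days. They received a 1 h iv infusion at 5 mL kg−1 h−1, target 1 mg/kg, at 0.2 mg/mL in DMSO/10% Kleptose in saline (≤5%:≥95%). pH was adjusted to 8.0 if needed and the solution filtered. Definitive studies used n = 3 in crossover; others used single animals.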

[36] = Oral bioavailability in CD rat at 3 mg/kg; assay type: ADME, organism-based; conditions: in vivo
Summary of the method: (§4)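 Male CD rats cannulated in the femoral and jugular veins, n = 3, crossover design. Day 1: 1 h iv infusion at 1 mg/kg (0.2 mg/mL in ≤5% DMSO/≥95% 10% Kleptose in saline, 5 mL/kg/h). Day 2: oral gavage at 3 mg/kg (0.6 mg/mL in 1% methylcellulose, 5 mL/kg). Blood assayed by LC–MS/MS after acetonitrile precipitation.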

[37] = Half life in CD rat at 1 mg/kg, iv; assay type: ADME, organism-based; conditions: in vivo; summary of the method: as §3
[38] = Volume of distribution at steady state in CD rat at 1 mg/kg, iv; assay type: ADME, organism-based; conditions: in vivo, read-out: Vdss; summary of the method: as §4

AUC [1] [ng·h/mL]	fold induction at 96 h [2]	Cmax [3] [ng/mL]	AUC/dose [4] [kg·min/L]	AUC/dose [5] [kg·min/L]	AUC [6] [ng·h/mL]	Cmax [7] [ng/mL]	logD [8]	fold induction at 96 h [9]	pKa [10]	fold induction at 96 h [27]	AUC [28] [ng·h/mL]	AUC [29] [ng·h/mL]	fold induction at 96 h [30]	AUC/dose [31] [kg·min/L]	AUC/dose [32] [kg·min/L]	Cmax [33] [ng/mL]	Cmax [34] [ng/mL]	Compound	also measured
27800	1	1750	89	61	19100	2320	2.33	1.7	7.2	–	–	–	–	–	–	–	–	Cc1c(-c2nnc(-c3ccc(OC(C)C)c(C#N)c3)s2)ccc2c1CCN(C(CO)CO)C2	–
26000	1.7	1290	83	65	20800	1530	2.36	126	8.4	–	–	–	–	–	–	–	–	Cc1c(-c2noc(-c3ccc(OC(C)C)c(C#N)c3)n2)ccc2c1CCN(C[C@@H](O)CO)CC2	–
–	–	–	–	–	–	–	2.36	–	8.4	–	–	–	–	–	–	–	–	Cc1c(-c2noc(-c3ccc(OC(C)C)c(C#N)c3)n2)ccc2c1CCN(C[C@H](O)CO)CC2	AUC [11]: 15600 ng·h/mL; Cmax [12]: 870 ng/mL; fold induction at 96 h [13]: 215; AUC/dose [14]: 31 kg·min/L; Cmax [15]: 730 ng/mL; AUC [16]: 13200 ng·h/mL; AUC/dose [17]: 38 kg·min/L; fold induction at 96 h [18]: 2.2
–	–	–	–	–	–	–	2.64	–	8.2	–	–	–	–	–	–	–	–	Cc1c(-c2noc(-c3ccc(OC(C)C)c(C#N)c3)n2)ccc2c1CCN(C(CO)CO)CC2	AUC/dose [19]: 46 kg·min/L; AUC [20]: 11500 ng·h/mL; fold induction at 96 h [21]: 1.9; AUC [22]: 9100 ng·h/mL; AUC/dose [23]: 36 kg·min/L; fold induction at 96 h [24]: 275; Cmax [25]: 670 ng/mL; Cmax [26]: 550 ng/mL
–	–	–	–	–	–	–	2.44	–	8.3	2	17000	24900	81	43	63	1140	1350	Cc1c(-c2noc(-c3cnc(NC(C)C)c(C#N)c3)n2)ccc2c1CCN(C(CO)CO)CC2	–
–	–	–	–	–	–	–	2.63	–	8.1	2	15300	21300	100	38	55	1010	1220	CC(C)Nc1ncc(-c2nc(-c3ccc4c(c3)CCN(C(CO)CO)CC4)no2)cc1C#N	clearance [35]: 22 mL/min/kg; bioavailability [36]: 67%; half-life [37]: 8.1 h; Vd [38]: 10.9 L/kg
